pEC50, pIC50: −log10 of the molar value. Active and inactive are the calls of the source. The rule behind the calls is not given here.
Key:
[1] = Inhibition of HCV J4 genotype 1b recombinant His-tagged NS5B truncated at 21 C-terminal expressed in Escherichia coli C41 (DE3) assessed as synthesis of […]; parameters: species or system Hepatitis C virus isolate HC-J4
Hepatitis C virus = test: Antiviral activity against HCV genotype 2a/2a J6/JFH1 model infected in Huh7.5 cells after 72 hrs by luciferase reporter gene assay; assay type: functional, organism-based, Hepacivirus hominis; details: subtype 2a J6/JFH1, Huh7.5, 72 h
Procedure, shortened: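 Huh7.5 cells were seeded at 10 000 cells/well and infected 24 h later with J6/JFH1 HCVcc, then incubated overnight at 37°C. Cells were washed and given increasing compound concentrations in medium with 1% DMSO for 72 h at 37°C. After a PBS wash, cells were lysed in Renilla lysis buffer and luciferase activity was read for 10 s.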

[2] = Inhibition of HCV J4 genotype 1b recombinant His-tagged NS5B truncated at 21 C-terminal P495L mutant expressed in Escherichia coli C41 (DE3) assessed as synthesis of […]; parameters: species or system Hepatitis C virus isolate HC-J4
[3] = tested on: Hepatitis C virus isolate HC-J4; test: Inhibition of HCV J4 genotype 1b recombinant His-tagged NS5B truncated at 21 C-terminal H95Q mutant expressed in Escherichia coli C41 (DE3) assessed as synthesis of […]
HEK293 = test: Cytotoxicity against HEK293 cells at 50 uM after 72 hrs by MTT assay; details: human, hek293, 72 h

pIC50 [1] | pEC50 (Hepatitis C virus) | Structure (SMILES) | pIC50 [2] | Activity [3] | Activity (HEK293)
5.74 | 4.05 | O=C1/C(=C/c2ccc(OCC(COc3ccc(/C=C4\Oc5cc(O)cc(O)c5C4=O)cc3)CC3CCCCC3)cc2)Oc2cc(O)cc(O)c21 (stereo unspecified) | – | – | –
5.72 | – | O=C1/C(=C/c2ccc(OCC(COc3ccc(/C=C4\Oc5cc(O)cc(O)c5C4=O)cc3)C3CCCC3)cc2)Oc2cc(O)cc(O)c21 (stereo unspecified) | – | – | –
5.82 | 3.67 | O=C1/C(=C/c2ccc(OCCCOc3ccc(/C=C4\Oc5cc(O)cc(O)c5C4=O)cc3)cc2)Oc2cc(O)cc(O)c21 | – | – | –
5.51 | – | O=C1/C(=C/c2ccc(-c3cccc(/C=C4\Oc5cc(O)cc(O)c5C4=O)c3)cc2)Oc2cc(O)cc(O)c21 | – | – | –
5.72 | 4.12 | CC(C)CC(COc1ccc(/C=C2\Oc3cc(O)cc(O)c3C2=O)cc1)COc1ccc(/C=C2\Oc3cc(O)cc(O)c3C2=O)cc1 | – | – | –
5.70 | 4.38 | O=C1/C(=C/c2ccc(OCC(COc3ccc(/C=C4\Oc5cc(O)cc(O)c5C4=O)cc3)C3CCCCC3)cc2)Oc2cc(O)cc(O)c21 (stereo unspecified) | – | – | –

Continued, molecule first:

Structure (SMILES) | pIC50 [1] | pEC50 (Hepatitis C virus) | pIC50 [2] | Activity [3] | Activity (HEK293)
COc1c(-c2ccc3cc(NS(C)(=O)=O)ccc3c2)cc(-n2ccc(=O)[nH]c2=O)cc1C(C)(C)C [DASABUVIR] | 6.22 | 5.04 | – | – | –
O=C1/C(=C/c2cccc(/C=C3\Oc4cc(O)cc(O)c4C3=O)c2)Oc2cc(O)cc(O)c21 | 5.44 | – | – | – | –
O=C1/C(=C/c2ccc(/C=C3\Oc4cc(O)cc(O)c4C3=O)cc2)Oc2cc(O)cc(O)c21 | 5.89 | 3.69 | 5.82 | inactive | Non-toxic
O=C1/C(=C/c2ccc(-c3ccccc3/C=C3\Oc4cc(O)cc(O)c4C3=O)cc2)Oc2cc(O)cc(O)c21 | 5.22 | – | – | – | –
CC(C)CC(COc1ccc(/C=C2\Oc3ccccc3C2=O)cc1)COc1ccc(/C=C2\Oc3ccccc3C2=O)cc1 | – | < 3.40 | – | – | –
COc1cc(OC)c2c(c1)O/C(=C\c1cccc(/C=C3\Oc4cc(OC)cc(OC)c4C3=O)c1)C2=O | – | – | – | – | Non-toxic
